For 26 compounds, Activation and EC50 results are on record in ChEMBL document CHEMBL1148470, “Synthesis, SAR, crystal structure, and biological evaluation of benzoquinoliziniums as activators of wild-type and mutant cystic fibrosis transmembrane conductance regulator channels” (J Med Chem, 2004).

pEC50: −log10 of the molar value.

Assay [1] addresses T1, Cystic fibrosis transmembrane conductance regulator (Homo sapiens, UniProt P13569). Briefly: Percent activation of wild type CFTR dependent efflux was determined by measuring the rate of iodide [125I]- efflux from transfected CHO cells. On the set-up: concentration or dose not given beside the values. It is filed as functional, cell-based. In a few lines: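 CHO cells stably expressing wild-type CFTR (MEM, 7% FBS, 100 μM methotrexate), grown in 24-well plates. Loaded 30 min at 37 °C in efflux buffer (NaCl/KCl/MgCl2/glucose/HEPES, pH 7.4) with 1 μM KI and 125I; medium sampled every 1 min up to 11 min, drug after four baseline aliquots, compounds at 250 μM. Peak efflux rate expressed relative to 5 μM forskolin (=100%); mean ± SEM, n experiments.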
Target sequence in this assay (P13569 whole entry, looked up): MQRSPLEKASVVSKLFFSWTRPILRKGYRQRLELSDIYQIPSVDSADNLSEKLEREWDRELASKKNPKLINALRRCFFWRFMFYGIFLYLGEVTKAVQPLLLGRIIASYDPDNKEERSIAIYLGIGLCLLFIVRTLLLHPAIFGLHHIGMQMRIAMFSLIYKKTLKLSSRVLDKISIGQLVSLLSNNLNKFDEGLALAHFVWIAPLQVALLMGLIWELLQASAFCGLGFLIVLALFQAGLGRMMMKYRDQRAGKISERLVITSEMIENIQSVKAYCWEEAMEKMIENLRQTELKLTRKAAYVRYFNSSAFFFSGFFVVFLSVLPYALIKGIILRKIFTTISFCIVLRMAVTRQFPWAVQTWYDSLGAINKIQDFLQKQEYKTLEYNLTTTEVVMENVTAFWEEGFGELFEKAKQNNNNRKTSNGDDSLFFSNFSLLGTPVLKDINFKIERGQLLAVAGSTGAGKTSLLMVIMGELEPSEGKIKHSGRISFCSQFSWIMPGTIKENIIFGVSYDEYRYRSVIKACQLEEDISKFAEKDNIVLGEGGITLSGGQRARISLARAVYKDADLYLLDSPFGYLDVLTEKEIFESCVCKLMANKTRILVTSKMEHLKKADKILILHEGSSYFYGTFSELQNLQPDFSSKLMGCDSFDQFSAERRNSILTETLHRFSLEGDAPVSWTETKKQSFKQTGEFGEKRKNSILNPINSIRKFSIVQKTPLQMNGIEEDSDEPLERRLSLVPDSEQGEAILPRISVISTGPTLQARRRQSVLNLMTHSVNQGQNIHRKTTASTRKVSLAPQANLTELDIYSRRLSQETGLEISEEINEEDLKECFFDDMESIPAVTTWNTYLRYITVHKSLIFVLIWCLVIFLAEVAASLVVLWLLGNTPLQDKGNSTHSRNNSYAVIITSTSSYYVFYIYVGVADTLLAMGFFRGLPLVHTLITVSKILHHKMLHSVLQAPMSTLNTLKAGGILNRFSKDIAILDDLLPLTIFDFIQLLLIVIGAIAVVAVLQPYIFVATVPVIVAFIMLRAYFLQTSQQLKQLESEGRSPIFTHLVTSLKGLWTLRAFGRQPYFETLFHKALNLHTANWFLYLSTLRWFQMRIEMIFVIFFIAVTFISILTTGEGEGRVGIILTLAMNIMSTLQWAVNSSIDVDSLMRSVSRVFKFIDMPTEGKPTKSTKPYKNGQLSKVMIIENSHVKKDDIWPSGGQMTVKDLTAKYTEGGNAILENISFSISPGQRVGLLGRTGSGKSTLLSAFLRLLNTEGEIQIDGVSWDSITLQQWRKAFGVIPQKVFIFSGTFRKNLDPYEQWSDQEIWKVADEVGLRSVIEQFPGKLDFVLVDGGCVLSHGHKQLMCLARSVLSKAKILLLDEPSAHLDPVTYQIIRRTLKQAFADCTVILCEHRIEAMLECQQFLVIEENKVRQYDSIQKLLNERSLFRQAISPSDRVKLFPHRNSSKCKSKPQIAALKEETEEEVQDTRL

The target in assay [2] is T1, Cystic fibrosis transmembrane conductance regulator. Kind of assay: Half-Maximal effective concentration of compound required to stimulate of wild type-CFTR activity in the presence of 1 uM Fsk.
Target sequence in this assay (P13569 whole entry): as the sequence (P13569 whole entry, looked up) above
Assay [3] has as its target Cystic fibrosis transmembrane conductance regulator (Homo sapiens, UniProt P13569, G551D). Briefly: Half-Maximal effective concentration of compound required to stimulate of G551D-CFTR activity in the presence of 10 uM Fsk. It is filed as functional. In a few lines:
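G551D-CFTR stably expressed in CHO cells. The ¹²⁵I efflux assay was run on a robot: cells were loaded for 30 min at 37 °C in HEPES buffer pH 7.4 containing 1 μM KI and 1 μCi/mL ¹²⁵I, and efflux was sampled each minute for up to 11 min (4 baseline samples). Cells were exposed to 10 μM Fsk, then to increasing compound concentrations. EC50 came from %-of-maximal-effect curves, n = 6, mean ± SEM.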

Sequence of Cystic fibrosis transmembrane conductance regulator (Homo sapiens, UniProt P13569, G551D) (P13569 whole entry G551D): as the sequence (P13569 whole entry, looked up) above, with G551D counted along it

In assay [1], `CCOC(=O)c1c(O)c2cc(F)ccc2[n+]2ccccc12` gave an Activation of less than 5%.

As for `Oc1c(-c2ccccc2)c2cccc[n+]2c2c(Cl)cccc12`, the Activation in assay [1] was determined as 6%. Still for that read-out and setting: with `Oc1c2c3c(ccc[n+]3c3cccc(F)c13)CC2` the figure was less than 5%. On to `CCCCc1c(O)c2c(Cl)cccc2[n+]2ccccc12`, for which the Activation in assay [1] is 33%. Moreover, the values for the negative-log EC50 (pEC50) in assay [2] and in assay [3] were 5.77 and 6.12, respectively. The matching figures for `CCCc1c(O)c2cccc(Cl)c2[n+]2ccccc12`: 32%, 4.27 and 4.32. For the compound `Oc1cc2cccc[n+]2c2ccc(F)cc12`, the Activation in assay [1] worked out at 11%. On to `Oc1cc2cccc[n+]2c2c(Cl)cccc12`, for which the Activation in assay [1] came to 24%. Also, the negative logarithm of the EC50 (pEC50) is 3.85 in assay [2] and less than 3.70 in assay [3].

`Oc1cc2cccc[n+]2c2cc(F)ccc12` displayed an Activation in assay [1] of 16%. On the same count and under the same terms, with `Cc1c(O)c2cccc(Cl)c2[n+]2ccccc12` the figure was 19%; with `Nc1cc2[n+](c3ccc(Cl)cc13)CCc1c-2[nH]c2ccccc12`, 6%; with `Nc1cc2[n+](c3cccc(Cl)c13)CCc1c-2[nH]c2ccccc12`, 30%. In assay [1], `CCCCc1c(O)c2cccc(Cl)c2[n+]2ccccc12` had an Activation of 45%. Moreover, the negative-log EC50 (pEC50) in assay [2] was 4.63; in assay [3] it was 4.47. Consider `CCOC(=O)c1c(O)c2c(F)cccc2[n+]2ccccc12`, for which the Activation in assay [1] came to 8%. As to `C=C[C@@]1(C)CC(=O)[C@]2(O)[C@@]3(C)[C@@H](O)CCC(C)(C)[C@@H]3[C@H](O)[C@H](OC(C)=O)[C@@]2(C)O1`, in assay [1], the Activation turned out to be 100%.

In the case of `Oc1cc2cccc[n+]2c2cccc(F)c12`, in assay [1], the Activation is less than 5%. Compound `CCOC(=O)c1c(O)c2cccc(F)c2[n+]2ccccc12` displayed an Activation in assay [1] of 37%. The values for the negative logarithm of the EC50 (pEC50) in assay [2] and in assay [3] were 4.15 and 4.02, respectively. In the case of `Oc1cc2cccc[n+]2c2c(F)cccc12`, the Activation in assay [1] is less than 5%.

For `Nc1cc2cccc[n+]2c2cccc(Cl)c12`, the Activation in assay [1] was less than 5%.

In assay [1], `Oc1cc2cccc[n+]2c2ccc(Cl)cc12` gave an Activation of 18%. The compound `CCCCCc1c(O)c2cccc(Cl)c2[n+]2ccccc12` came in with an Activation in assay [1] of 38%. For the same compound, the pEC50 in assay [2] was 4.68; in assay [3], 4.70. The matching figures for `Oc1cc2cccc[n+]2c2cccc(Cl)c12`: 20%, 3.84 and less than 3.70. Consider `CCOC(=O)c1c(O)c2ccc(F)cc2[n+]2ccccc12`, for which, in assay [1], the Activation was determined as 6%. Same read-out and setting: as for `Nc1cc2[n+](c3c(Cl)cccc13)CCc1c-2[nH]c2ccccc12`, the figure is 46%. The same measure, in the same setting: with `Nc1cc2cccc[n+]2c2c(Cl)cccc12` the figure was less than 5%; with `Oc1cc2cccc[n+]2c2cc(Cl)ccc12`, less than 5%. Compound `CC(C)Cc1c(O)c2cccc(Cl)c2[n+]2ccccc12` yielded an Activation in assay [1] of 26%. Moreover, the pEC50 was 4.59 in assay [2] and 4.49 in assay [3].
